Results of several laboratories.
Each line is one published result; the experiments were not run side by side.
SLCO1B1: Solute carrier organic anion transporter family member 1B1 (SLCO1B1, Homo sapiens, UniProt Q9Y6L6)
PGR: Progesterone receptor (PGR, Homo sapiens, UniProt P06401)
CHRM1: Muscarinic acetylcholine receptor M1 (CHRM1, Homo sapiens, UniProt P11229)

CCOC(=O)c1cncn1[C@H](C)c1ccccc1 — IC50 (SLCO1B1; transporter uptake, inhibitor, fluorescence; CHO; 30 min, pH 7.4): > 100 µM
C[C@]12CC[C@H]3[C@@H](CCC4=CC(=O)CC[C@@H]43)[C@@H]1CC[C@@H]2O — IC50 (PGR; ligand displacement): 0.0678 µM
COC1CCN(CCC(C#N)(c2ccccc2)c2ccccc2)CC1 — IC50 (Potassium voltage-gated channel subfamily A member 3 (Kcna3, Mus musculus, UniProt P16390); ion current, inhibitor, patch clamp): > 100 µM
CC(C)(C)[C@H](NC(=O)C(F)(F)F)C(=O)N1C[C@H]2[C@@H]([C@H]1C(=O)N[C@H](C#N)C[C@@H]1CCNC1=O)C2(C)C — IC50 (Papain (Carica papaya, UniProt P00784); enzyme activity, inhibitor): > 10 µM
C[C@]12CC[C@H]3[C@@H](CCC4=CC(=O)CC[C@@]43C)[C@@H]1CC[C@@H]2O — IC50 (PGR; ligand displacement): > 0.5 µM
Clc1cccc(N2CCNCC2)c1Cl — Ki (CHRM1; ligand displacement, radioligand; cell membranes): 25.1 µM
CC(C)(C)[C@H](NC(=O)C(F)(F)F)C(=O)N1C[C@H]2[C@@H]([C@H]1C(=O)N[C@H](C#N)C[C@@H]1CCNC1=O)C2(C)C — Ki (Cytochrome P450 3A4 (CYP3A4, Homo sapiens, UniProt P08684); enzyme activity, inhibitor; human, liver microsomes): 22.6 µM
CCCCCCCNCCCc1ccc([N+](=O)[O-])cc1 — Ki (CHRM1; ligand displacement, radioligand): 1.9 µM
C[C@]1(O)CC[C@H]2[C@@H]3CCC4=CC(=O)CCC4=C3CC[C@@]21C — EC50 (PGR; reporter gene, agonist): 0.0008 µM
CCN1C[C@]2(COC)[C@H](O)C[C@H](OC)[C@@]34[C@@H]5C[C@@]6(O)[C@H](OC(=O)c7ccccc7)[C@@H]5[C@@](OC(C)=O)([C@@H]([C@H](OC)[C@H]23)[C@@H]14)[C@@H](O)[C@@H]6OC — IC50 (SLCO1B1; transporter uptake, inhibitor, fluorescence; CHO; 30 min, pH 7.4): > 100 µM
Cc1nnc2n1-c1ccc(Cl)cc1C(c1ccccc1)=NC2 — IC50 (Cytochrome P450 1A2 (CYP1A2, Homo sapiens, UniProt P05177); enzyme activity, inhibitor, fluorescence): > 100 µM
